Assay outcomes: PubChem, several laboratories
An excerpt weighted towards active compounds, which were near 3% of everything screened.
MEKK2 WT-MEK5 – raises or lowers MEK5 binding to wildtype human MEKK2 PB1 domain | Q9Y2U5 | bead flow cytometry, Alexa488-MEK5 binding to MEKK2 WT; actives lie on both sides | binding response (% of control), % at 10 µM | hit rate 1.1% among 290,000; in the data active = binding response below about 67% or above about 130%
MEKK3 PB1 HTS – raises or lowers MEK5 binding to the human MEKK3 PB1 domain; Q99759; bead-based flow cytometry, Alexa488-MEK5 binding to MEKK3; actives lie on both sides; 0 = blocked by unlabeled MEK5, 100 = vehicle; binding response (% of control), % at 10 µM; hit rate 1.4% among 290,000; AID 1529;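 active = binding response more than 3 SD above or below the average of its plate-row segment, actives on both sides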;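 note: Alexa488 bead fluorescence after subtracting the streptavidin-only scavenger bead signal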
MEKK2mut PB1 HTS – signal of MEK5 binding to mutant human MEKK2 PB1 domain; bead flow cytometry, Alexa488-MEK5 binding to MEKK2 mutant; percent response, % at 10 µM; hit rate 0.35% among 290,000; AID 1530; in the data active = percent response above about 24%, passing the limit was not always enough
Apaf1 inhib – human Apaf-1 inhibition. hit rate 0.71% among 330,000. O14727. AID 489030. inhibition, % at 20 µM. reconstituted apoptosome caspase-3 activity, DEVD-Rh110 fluorescence; active = inhibition of at least 40% at 20 µM;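 note: plate controls were DMSO wells for no effect and DEVD-CHO caspase inhibitor wells for full effect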
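Material: reconstituted apoptosome with Apaf-1, cytochrome c, caspase-9, procaspase-3, dATP. Technique: Rh110 fluorescence intensity. Buffer or medium: pH 7.5 Hepes buffer with CHAPS, BSA, DTT. Times: 30 min plus 50 min, RT.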
UCH37 DUB inh – blocks the human deubiquitinase UCH37. inhibition, % (test concentration not listed). purified proteasome/UCH37, Ub-AMC cleavage fluorescence. hit rate 0.33% among 330,000. Q9Y5K5;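 active = mean inhibition over replicate wells above about 20%, limit read from the data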;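 note: 0% = compound-free wells with enzyme and 100% = wells lacking proteasome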
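Material: Human UCH37 enzyme supplied as purified proteasome complex | Schedule: 30 min preincubation with enzyme, 25 min cleavage at room temperature | Detection: AMC fluorescence 355/460 nm | Measure: % inhibition of Ub-AMC cleavage fluorescence | Controls: Wells without proteasome as full block, compound-free enzyme plus substrate as uninhibited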
UBC13 inh – human UBC13 polyubiquitination inhibition; hit rate 0.47% among 330,000; inhibition, % at 20 µM; UBC13 polyubiquitin chain formation, TR-FRET; P61088; in the data active = inhibition above about 45%, passing the limit was not always enough
MEKK2wt confirm – raises or lowers MEK5 binding to wildtype human MEKK2, retest. shares compounds with MEKK3 PB1 HTS. bead flow cytometry, Alexa488-MEK5 binding to MEKK2 WT; actives lie on both sides. binding response (% of control), % at 10 µM. hit rate 2.4% among 5,900. AID 1892; in the data active = binding response below about 16% or above about 210%; inactive = in between
MEKK2mut-MEK5 – signal of MEK5 binding to mutant human MEKK2, retest; shares compounds with MEKK3 PB1 HTS; percent response, % at 10 µM; hit rate 2% among 5,900; AID 1893; bead flow cytometry, Alexa488-MEK5 binding to MEKK2 mutant; in the data active = percent response mostly above about 71%, no sharp cut-off; inactive = mostly below about 38%;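 note: higher means compound restores mutant binding toward wildtype level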
MEKK3-MEK5 inh – confirmation of inhibitors of MEK5 binding to human MEKK3. bead flow cytometry, Alexa488-MEK5 binding to MEKK3; active compounds read low. shares compounds with MEKK3 PB1 HTS. AID 1894. binding response (% of control), % at 10 µM. hit rate 1.8% among 5,900;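 active = binding response below 72% of control, or above a set upper limit, though filed actives all read lower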;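 note: 100% = DMSO only wells and 0% = binding blocked by excess unlabeled MEK5; lower values mean stronger disruption of MEK5 binding to MEKK3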
Numbers without * were called inactive; · = not tested or not shown; [ ] = another dose, or the depositor's remark.

SMILES	MEKK2 WT-MEK5	MEKK3 PB1 HTS	MEKK2mut PB1 HTS	Apaf1 inhib	UCH37 DUB inh	UBC13 inh	MEKK2wt confirm	MEKK2mut-MEK5	MEKK3-MEK5 inh
Cc1ccc(C)c(-c2nc3ccc(N)cc3[nH]2)c1	33.0*[inhibitor]	108.0	13.0	10.7	-465.6	10.8	104.0	7.0	105.0
CC1=C(C)CC(C(=O)Nc2nc(-c3ccc(F)cc3)c(C)s2)C(C(=O)O)C1 (stereo not given)	98.0	95.0	-3.0	5.8	2.6	-6.7	·	·	·
C(=NOCCc1ccccc1)c1ccncc1	·	·	·	·	2.6	·	·	·	·
NNC(=O)/C(=C\c1cccs1)NC(=O)c1ccccc1	104.0	103.0	2.0	1.9	2.1	2.9	·	·	·
COc1cc(NC(=O)COc2ccccc2Cl)ccc1NC(=O)c1cccs1	102.0	101.0	3.0	9.2	-131.7	9.8	·	·	·
CC12CCC(C(=O)N(CC(O)CN3CCCCCC3)C1=O)C2(C)C (stereo not given)	107.0	145.0*	0.0	-5.2	-1.2	-2.4	94.0	-5.0	97.0
Nc1nonc1-n1nnc(C(=O)c2ccccc2)c1-c1ccccc1	98.0	103.0	-9.0	16.3	2.2	-2.5	·	·	·
C=CCN(C#N)c1nc(OC)nc(N2CCCC2)n1	130.0	130.0*	11.0	1.3	3.8	-3.1	85.0	-7.0	80.0
NC(=S)Nc1ccc2cn[nH]c2c1	99.0	100.0	-2.0	0.4	0.7	-8.6	·	·	·
Cc1ccc(OC(=O)c2cccnc2)cc1	56.0*[inhibitor]	57.0*[inhibitor]	-14.0	-8.6	0.1	8.9	102.0	-1.0	106.0
O=Nc1c(O)n(Cc2ccc(Cl)cc2Cl)c2ccccc12	100.0	107.0	1.0	18.0	3.4	1.4	·	·	·
O=C(N/C(=C/c1cccs1)C(=O)N1CCOCC1)c1ccco1	102.0	97.0	-1.0	-5.7	6.2	9.3	·	·	·
CCCCC1=CC2=CC(=O)C(C)(OC(=O)CC)C(=O)C2=CN1C1CCCC1 (stereo not given)	100.0	94.0	-1.0	15.8	2.0	-39.3	·	·	·
COCC(=O)NC(C)c1nc2ccccc2[nH]1 (stereo not given)	94.0	91.0	-3.0	-0.5	4.0	2.4	·	·	·
CCC(=O)N[C@@H]1CC(C(C)(C)NC(=O)CC)CC=C1C (stereo not given in full)	1.0*[inhibitor]	2.0*[inhibitor]	-21.0	1.9	1.3	1.7	105.0	3.0	101.0
Cc1ccc(/C=N/NC(=O)c2ccco2)s1	103.0	101.0	3.0	-4.1	·	-26.5	·	·	·
CN(C)C(=O)N1CCC(C(=O)NCC2CCCO2)CC1 (stereo not given)	·	·	·	-7.4	-1.2	2.4	·	·	·
CCOC(=O)c1sc(NC(=O)CSc2nc3c(c(=O)n2-c2ccc(C)cc2)SCC3)c(C(=O)OCC)c1C	73.0	71.0*[inhibitor]	8.0	9.8	5.6	-14.3	95.0	7.0	101.0
O=C(COc1ccccc1)NCc1nnc2c3ccccc3c(-c3ccccc3)nn12	108.0	149.0*	0.0	19.5	-1.6	-7.5	107.0	6.0	105.0
Cc1ccccc1N(CC(=O)NCc1ccc2c(c1)OCO2)C(=O)CCC(=O)Nc1ccccn1	86.0	76.0*[inhibitor]	-11.0	-1.8	3.9	1.4	100.0	-6.0	101.0
CCOC(=O)C1CCCN(S(=O)(=O)c2cccs2)C1 (stereo not given)	114.0	122.0*	7.0	-2.7	0.3	-5.3	97.0	-7.0	97.0
COc1ccc(C2NCCc3c2[nH]c2ccccc32)cc1COc1ccc(F)cc1 (stereo not given)	140.0*	62.0*[inhibitor]	2.0	-6.3	2.4	47.3*	205.0	69.0	114.0
O=C(Nc1cccc(Cl)c1)c1ccc(NCCCN2CCOCC2)c([N+](=O)[O-])c1	111.0	98.0	9.0	-11.3	9.3	-16.3	·	·	·
Cn1c(Cc2ccccc2)nnc1SCC(=O)Nc1ccccc1	91.0	96.0	0.0	-9.9	3.7	-7.4	·	·	·
COCCCNCC(O)COc1cccc2[nH]c(C)cc12 (stereo not given)	90.0	96.0	-8.0	5.1	3.5	-2.2	·	·	·
SMILES	MEKK2 WT-MEK5	MEKK3 PB1 HTS	MEKK2mut PB1 HTS	Apaf1 inhib	UCH37 DUB inh	UBC13 inh	MEKK2wt confirm	MEKK2mut-MEK5	MEKK3-MEK5 inh
Cc1c(CN2CCC(CO)(Cc3cccc(C(F)(F)F)c3)CC2)c2ccccc2n1C	165.0*	108.0	44.0	2.3	2.4	29.5	137.0	11.0	99.0
O=C(CSc1nnc(Cn2cnc3ccccc32)o1)Nc1cccc2ccccc12	19.0*[inhibitor]	13.0*[inhibitor]	-15.0	-3.2	5.1	-6.0	99.0	4.0	104.0
O=c1c(-c2ccc3c(c2)OCCO3)coc2cc(OC3OC(CO)C(O)C(O)C3O)ccc12 (stereo not given)	46.0*[inhibitor]	44.0*[inhibitor]	-11.0	-16.7	1.3	10.2	97.0	-5.0	103.0
CCNCc1ccccc1OCc1ccccc1	100.0	99.0	-1.0	3.1	2.5	-14.6	·	·	·
N=c1c2c(ncn1CCN1CCOCC1)Oc1ccc3ccccc3c1C2c1ccccc1 (stereo not given)	141.0*	106.0	15.0	17.5	4.8	17.7	124.0	4.0	101.0
Cc1ccc(S(=O)(=O)CCC(=O)N(CCN2CCOCC2)c2nc3ccccc3s2)cc1	·	·	·	11.1	-0.2	-1.1	·	·	·
CCOC(=O)/C(=N\Nc1ccc(Cl)cc1)c1csc(Nc2ccccc2)n1	135.0*	109.0	8.0	-3.8	·	-4.9	134.0	10.0	105.0
CC(N=c1ccccn1C(=O)Nc1ccc(F)cc1)c1ccco1 (stereo not given)	-4.0*[inhibitor]	0.0*[inhibitor]	-39.0	-18.6	0.1	5.9	95.0	-18.0	95.0
Nc1ncnc2nc(SCC(=O)Nc3cccc(C(F)(F)F)c3)[nH]c12	109.0	104.0	5.0	5.0	-0.6	8.1	·	·	·
CCCCC[C@@H]1C=C(C(=O)O)[C@H](c2ccc(CC)cc2)N1S(=O)(=O)c1ccc(C)cc1	·	·	·	21.6	2.7	-24.9	·	·	·
C=C1CCN([C@H](C(=O)NCc2ccc(Cl)cc2)C(C)C)S(=O)(=O)c2ccccc21	96.0	80.0*[inhibitor]	-3.0	12.6	0.8	-3.2	95.0	-5.0	97.0
CN(c1ccccc1)S(=O)(=O)c1cccc(NC(=O)CCNC(=O)c2ccccc2)c1	·	·	·	-3.0	3.2	9.9	·	·	·
Cc1ccc(-n2nc3c(c2NC(=O)c2ccc4c(c2)OCO4)CS(=O)(=O)C3)cc1C	102.0	101.0	3.0	-9.7	-0.7	-1.4	·	·	·
Cn1cc(S(=O)(=O)N2CCN(c3cccc(Cl)c3)CC2)c(=O)n(C)c1=O	132.0	129.0*	29.0	-22.4	-0.6	19.6	109.0	10.0	103.0
O=C(NC(=S)N1CCN(Cc2ccc3c(c2)OCO3)CC1)c1ccc(Cl)cc1	121.0	104.0	55.0*	13.8	0.3	1.3	106.0	4.0	105.0
COc1ccc(CNC(=O)COC(=O)c2cc(C)nc3ccccc23)cc1	·	·	·	1.4	2.9	-1.8	·	·	·
